Ecoli rRNA inh: inhibitors of bacterial rRNA selective over humanized ribosomes. E. coli WT GFP vs humanized-ribosome RFP mutants, fluorescence, 24 h; active compounds read low; DMSO median 0, no signal -100. GFP signal change (wild-type ribosome), % (test concentration not listed). 350,000 compounds, 1.6% hits;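 active = significant combined selectivity score with lowered wild-type GFP, culture density cut under 30%, mutant RFP and density less affected; inactive = any of these conditions unmet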
iPSC survival up: increases survival of single human iPS cells; hiPSC single-cell survival, ATPlite luminescence; 100% = ROCK inhibitor wells, 0% = DMSO; survival enhancement, % at 20 µM; 360,000 compounds, 0.044% hits; AID 602274; in the data active = survival enhancement above about 18%;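 also: cells exposed to compounds for 16 hours before the ATP read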
SKN-1 inh: inhibitors of C. elegans SKN-1; C. elegans VP596 Pgst-4::GFP/RFP ratio, acrylamide-induced, 24 h; inhibition, % at 21.8 µM; 360,000 compounds, 0.49% hits; AID 624304;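 active = interference check ratio from 0.5 to 1.5 plus GFP to RFP signal ratio inhibition reaching or exceeding a fixed threshold, cut at about 30% in these data, passing the limit was not always enough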
MT1-MMP act inh: inhibitors of human MT1-MMP activation; P50281; HT1080 RFP-PRO-GFP cells, GFP/RFP ratio fluorescence, overnight; percent of plate control window, DMSO zero; GFP/RFP ratio change, % at 20 µM; 360,000 compounds, 0.061% hits;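 active = GFP/RFP ratio change of at least 30% with cell ATP level not reduced by more than half and red fluorescence within 50% of control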
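Compound: 20 µM single dose, 1% DMSO / System: HT1080 RFP-PRO-GFP cells / Controls: DMSO and RFP-L50D-GFP cell wells / Read-out basis: GFP/RFP fluorescence ratio / Schedule: overnight compound exposure at 37 °C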
DAGLB inh: blocks human DAGLB lipase activity | inhibition, % at 5.17 µM | 340,000 compounds, 0.059% hits | Q8NCG7 | HEK293T DAGLB membrane lysate, EnzChek fluorogenic substrate | AID 504411; in the data active = inhibition above about 34%;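 also: 0% = enzyme with vehicle and 100% = wells lacking enzyme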
Target sequence (Q8NCG7 whole entry, looked up): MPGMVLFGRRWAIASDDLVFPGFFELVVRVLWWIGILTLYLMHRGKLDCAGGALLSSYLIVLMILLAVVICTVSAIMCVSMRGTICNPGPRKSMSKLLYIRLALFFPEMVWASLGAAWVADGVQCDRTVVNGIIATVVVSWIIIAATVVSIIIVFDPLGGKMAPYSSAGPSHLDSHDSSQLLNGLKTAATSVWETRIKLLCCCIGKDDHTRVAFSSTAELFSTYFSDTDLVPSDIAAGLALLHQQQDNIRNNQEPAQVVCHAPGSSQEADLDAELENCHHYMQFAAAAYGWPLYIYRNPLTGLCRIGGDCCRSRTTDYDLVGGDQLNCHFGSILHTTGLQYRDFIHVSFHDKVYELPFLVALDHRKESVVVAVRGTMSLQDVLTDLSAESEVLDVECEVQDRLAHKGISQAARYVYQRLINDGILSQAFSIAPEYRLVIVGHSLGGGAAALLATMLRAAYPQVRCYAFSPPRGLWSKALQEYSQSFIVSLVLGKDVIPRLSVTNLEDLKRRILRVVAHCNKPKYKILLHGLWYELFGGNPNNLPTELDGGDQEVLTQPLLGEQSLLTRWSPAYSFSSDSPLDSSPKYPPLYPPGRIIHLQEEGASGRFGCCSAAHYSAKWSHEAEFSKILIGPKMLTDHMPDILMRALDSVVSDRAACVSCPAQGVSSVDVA
Cneo AK release: causes C. neoformans cell lysis; adenylate kinase release luminescence, 4 h; normalised: neutral wells 0, clomiphene wells 100; lysis activity, % at 15 µM; 360,000 compounds, 0.2% hits; AID 651654;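 active = mean lysis activity across replicates of at least 80%, whatever share of replicates individually reach that level; inactive = mean lysis activity below 80%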
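Signal: Adenylate kinase release luminescence | Assay system: Log-phase Cryptococcus neoformans yeast cells | Input: Cells at 5 × 10^6 per mL | Buffer or medium: Fresh YPD growth medium | Compound: Single dose | Schedule: Static 4 h at 37 °C with compound, 1 h detection | Controls: Clomiphene | Read-out: Luminescence rise reflecting yeast cell lysis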
AID977621: growth inhibition of wild-type GFP E. coli, dose response, H69 mutant RFP, cherry-pick | shares compounds with Ecoli rRNA inh | E. coli wild-type GFP strain growth, fluorescence, 24 h | activity change, negative = inhibition at 50 µM | 1,900 tested, under 10 active | AID 977621;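 active = Wild-type ribosome reporter drop at least double the humanized mutant ribosome reporter drop, growth loss under a set limit; inconclusive = no clear call, values can overlap the other calls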;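 also: wild-type GFP and H69 mutant RFP strains grown together 50/50 in each well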
AID977628: E. coli growth inhibition, wild-type GFP versus h24 humanized RFP strain, dose response, h24 mutant RFP vs wild-type GFP, cherry-pick; shares compounds with Ecoli rRNA inh; E. coli WT GFP strain growth, fluorescence, 24 h; activity change, negative = inhibition at 50 µM; 1,900 tested, under 10 active; AID 977628;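 active = compound lowering the normal-ribosome reporter at least twice as much as the humanized-ribosome reporter, growth loss under a set limit; inconclusive = no clear call, values can overlap the other calls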;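 also: wild-type GFP and h24 humanized RFP strains co-cultured 1 to 1 per well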
* hit, by the source's call; ? = inconclusive; . = not tested or not shown. A selection: hits, their analogues and other compounds. The true share with any hit is near 1.8%.

SMILES	Ecoli rRNA inh	iPSC survival up	SKN-1 inh	MT1-MMP act inh	DAGLB inh	Cneo AK release	AID977621	AID977628
O=C(O)CCN(Cc1ccccc1)S(=O)(=O)c1ccccc1Cl	-20*	-1	17	1	-1	.	-5.7	.
CCCC#Cc1cnc2c(c1)C(=O)N([C@@H](C)CO)C[C@H](C)[C@@H](CN(C)Cc1ccncc1)O2	0	.	.	.	.	1	.	.
CCN(CC)CCNC(=O)c1cc2cc3ccc(OC)cc3nc2o1	-19*	0	11	1	0	0	-7.9	?
O=C(CCCn1c(=S)[nH]c2ccsc2c1=O)Nc1ccc2c(c1)OCCO2	-21*	0	-6	0	1	2	-11	.
O=C(Cc1cccc(NC(=O)C2CCN(C(=O)C3CCCCC3)CC2)c1)Nc1cccc(C(=O)N2CCCC2)c1	-22*	6	4	-2	0	-2	-19	.
C/C=C/c1ccc([C@H]2[C@@H](CO)N(C(=O)c3ccccc3)C23CN(C(C)=O)C3)cc1	5	.	.	.	.	.	.	.
Nc1cc(S(=O)(=O)Nc2cc(Cl)ccc2Cl)ccc1N1CCCC1	-28	0	-4	2	2	.	.	.
CC(C)(C)c1cc(/C=N/O)cc(C(C)(C)C)c1O	-52	0	2	-16	-4	-5	.	.
C[C@@H]1CN([C@@H](C)CO)C(=O)c2cc(NS(=O)(=O)c3ccccc3)ccc2O[C@@H]1CN(C)Cc1ccncc1	0	.	.	.	.	39	.	.
CNC(=O)C[C@H]1CC[C@@H]2[C@@H](COc3ccc(NC(=O)C4CCCCC4)cc3C(=O)N2C)O1	1	.	.	.	.	.	.	.
CCOC(=O)CCSc1n[nH]c(=S)s1	-21*	0	3	-1	-1	.	-14	-2.7
Clc1ccccc1C1CC(c2ccccc2)=Nc2ccccc2N1 (stereo not drawn)	-20*	0	14	0	-8	.	.	?
C=CCn1c(SCC(=O)N2CCCC2=O)nc2sc(CC)cc2c1=O	-23*	0	4	3	0	-2	-18	?
O=C(c1ccccc1)N1CCN(c2ccc([N+](=O)[O-])c(NCC3CCCO3)c2)CC1 (stereo not drawn)	-32*	2	8	7	4	1	-6.9	-4.1
C[C@H](CO)N1C[C@H](C)[C@H](CN(C)S(=O)(=O)c2cccs2)Oc2c(NC(=O)C3CCOCC3)cccc2C1=O	-2	.	.	.	.	-2	.	.
CC1(CCC(=O)N2CCCC(N3CCN(c4ccc(F)cc4)CC3)C2)CC1 (stereo not drawn)	-25*	-1	14	-3	1	14	-3.1	?
C[C@@H]1CN([C@H](C)CO)C(=O)Cc2cc(NC(=O)CCN3CCOCC3)ccc2O[C@@H]1CN(C)S(=O)(=O)c1ccccc1	1	.	.	.	.	-2	.	.
CCS(=O)(=O)N1CCN(c2ccc([N+](=O)[O-])c(NCC3CCCO3)c2)CC1 (stereo not drawn)	-21*	5	11	1	1	.	0.78	-5.8
CO[C@@H]1CN(C)C(=O)c2cc(NC(=O)Nc3cccc(F)c3)ccc2OC[C@@H](C)N(C)C[C@H]1C	1	.	.	.	.	4	.	.
CC(C)c1ccc(/C=C2\SC(N3CCOCC3)=NC2=O)cc1	-10	1	2	2	-2	0	.	.
COc1ccc(NC(=O)N[C@@H]2CC[C@H](CCNC(=O)Nc3cc(F)ccc3F)O[C@H]2CO)cc1	-6	.	.	.	.	1	.	.
O=S(=O)(c1cnc(Cl)c(Cl)c1)N1CCCc2ccccc21	-25*	-1	-8	-2	-9	.	-10	-7.4

Source: PubChem BioAssay
